Test results published in ChEMBL document CHEMBL5107937, “Synthesis and antitumour evaluation of indole-2-carboxamides against paediatric brain cancer cells” (RSC Med Chem, 2021).

Experiments:
KNS-42 [1] = assay: Cytotoxicity against human KNS-42 cells assessed as reduction in cell viability incubated for 72 hrs by PrestoBlue reagent based cell viability assay; assay type: functional; conditions: KNS-42, 72 h
Method in brief: (§1)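 Viability screen run in triplicate. IC50 is the compound dose giving 50% inhibition of cell viability, taken as cytotoxicity.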

Cannabinoid receptor 1 [2] = target: T1, Cannabinoid receptor 1 (Homo sapiens, UniProt P21554); assay: Antagonist activity at human CB1R expressed in mouse AtT20 cells at 10 uM by FLIPR membrane potential assay; assay type: functional, cell-based
Method in brief: (§2)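 AtT-20 cells stably carrying human CB1R or human CB2R were pre-incubated with compound or vehicle for 60 minutes. 500 nM CP 55940 was then added and membrane potential responses were recorded. IC50 is for inhibition of the agonist response.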

[3] = Octanol-water partition coefficient, logP of the compound; assay type: physicochemical
Daoy [4] = assay: Cytotoxicity against human Daoy cells assessed as reduction in cell viability incubated for 72 hrs by PrestoBlue reagent based cell viability assay; assay type: functional; method in brief: as §1
[5] = Cytotoxicity against human BT-16 cells assessed as reduction in cell viability incubated for 72 hrs by PrestoBlue reagent based cell viability assay; assay type: functional; conditions: BT-16, 72 h; method in brief: as §1
[6] = Antiproliferative activity against human BT-12 cells assessed as cell growth inhibition incubated for 72 hrs by MTT assay; assay type: functional, cell-based; conditions: BT-12, 72 h
Method in brief: (§3)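 Proliferation screen run in triplicate. IC50 is the compound dose giving 50% inhibition of cell proliferation.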

Cannabinoid receptor 2 [7] = target: T2, Cannabinoid receptor 2 (Homo sapiens, UniProt P34972); assay: Antagonist activity at human CB2R expressed in mouse AtT20 cells at 10 uM by FLIPR membrane potential assay; assay type: functional, cell-based; method in brief: as §2
[8] = Antiproliferative activity against human BT-16 cells assessed as cell growth inhibition incubated for 72 hrs by MTT assay; assay type: functional, cell-based; conditions: BT-16, 72 h; method in brief: as §3
Cannabinoid receptor 2 [9] = target: T2, Cannabinoid receptor 2; assay: Agonist activity at human CB2R expressed in mouse AtT20 cells at 10 uM by FLIPR membrane potential assay; assay type: functional, cell-based
Method in brief: (§4)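 Agonist mode: AtT-20 cells stably transfected with human CB1R or human CB2R; membrane potential responses recorded.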

Daoy [10] = assay: Antiproliferative activity against human Daoy cells assessed as cell growth inhibition incubated for 72 hrs by MTT assay; assay type: functional, cell-based; method in brief: as §3
[11] = Antiproliferative activity against human HFF-1 cells assessed as cell growth inhibition incubated for 72 hrs by MTT assay; assay type: toxicity, cell-based; method in brief: as §3
KNS-42 [12] = assay: Antiproliferative activity against human KNS-42 cells assessed as cell growth inhibition incubated for 72 hrs by MTT assay; assay type: functional, cell-based; conditions: KNS-42, 72 h; method in brief: as §3
[13] = Cytotoxicity against human BT-12 cells assessed as reduction in cell viability incubated for 72 hrs by PrestoBlue reagent based cell viability assay; assay type: functional; conditions: BT-12, 72 h; method in brief: as §1
Cannabinoid receptor 1 [14] = target: T1, Cannabinoid receptor 1; assay: Agonist activity at human CB1R expressed in mouse AtT20 cells at 10 uM by FLIPR membrane potential assay; assay type: functional, cell-based; method in brief: as §4
[15] = Cytotoxicity against human HFF-1 cells assessed as reduction in cell viability incubated for 72 hrs by PrestoBlue reagent based cell viability assay; assay type: toxicity; method in brief: as §1
Cannabinoid receptor 1 [16] = target: T1, Cannabinoid receptor 1; assay: Antagonist activity at human CB1R expressed in mouse AtT20 cells by FLIPR membrane potential assay; assay type: functional, cell-based; method in brief: as §2
Cannabinoid receptor 2 [17] = target: T2, Cannabinoid receptor 2; assay: Antagonist activity at human CB2R expressed in mouse AtT20 cells by FLIPR membrane potential assay; assay type: functional, cell-based
Method in brief: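 AtT-20 cells stably transfected with human CB2R; membrane potential response read out. Antagonist mode: cells pre-incubated with vehicle or compound for 60 min, then challenged with 500 nM CP 55940. IC50 derived from inhibition of the agonist response. Not active defined as <50% inhibition at 10 μM.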

T2 sequence (P34972 whole entry): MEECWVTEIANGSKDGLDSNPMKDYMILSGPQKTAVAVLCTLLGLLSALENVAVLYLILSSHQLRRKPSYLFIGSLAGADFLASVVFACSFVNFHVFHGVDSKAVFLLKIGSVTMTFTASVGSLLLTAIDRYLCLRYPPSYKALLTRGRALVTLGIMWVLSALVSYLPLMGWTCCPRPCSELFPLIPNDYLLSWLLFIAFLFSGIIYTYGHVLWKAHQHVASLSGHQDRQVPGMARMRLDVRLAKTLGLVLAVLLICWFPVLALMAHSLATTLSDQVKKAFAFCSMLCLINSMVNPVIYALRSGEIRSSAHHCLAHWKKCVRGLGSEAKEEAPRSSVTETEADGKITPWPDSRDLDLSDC
T1 sequence (P21554 whole entry): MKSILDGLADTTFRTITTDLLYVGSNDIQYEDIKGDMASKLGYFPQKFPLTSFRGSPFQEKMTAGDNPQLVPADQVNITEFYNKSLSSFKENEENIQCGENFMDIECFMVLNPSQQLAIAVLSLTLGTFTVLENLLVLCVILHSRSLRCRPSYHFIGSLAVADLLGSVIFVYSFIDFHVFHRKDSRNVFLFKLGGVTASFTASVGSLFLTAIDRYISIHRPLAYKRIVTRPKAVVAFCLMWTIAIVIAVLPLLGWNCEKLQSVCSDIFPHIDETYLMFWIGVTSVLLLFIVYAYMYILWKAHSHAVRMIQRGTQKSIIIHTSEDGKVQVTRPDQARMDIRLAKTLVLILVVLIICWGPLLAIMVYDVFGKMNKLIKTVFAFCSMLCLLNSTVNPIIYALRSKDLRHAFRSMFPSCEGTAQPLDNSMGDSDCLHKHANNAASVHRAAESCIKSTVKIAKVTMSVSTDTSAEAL

O=C(Nc1nc2ccccc2[nH]1)c1cc2c(F)cc(F)cc2[nH]1
IC50 (KNS-42 [1]): 4.49 µM | inhibition (Cannabinoid receptor 1 [2]): < 50% | logP [3]: 2.69 | IC50 (Daoy [4]): 1.02 µM | IC50 [5]: 1.37 µM | IC50 [6]: 1.79 µM | inhibition (Cannabinoid receptor 2 [7]): < 50% | IC50 [8]: 5.41 µM | Activity (Cannabinoid receptor 2 [9]): < 50% | IC50 (Daoy [10]): 2.31 µM | IC50 at 72 h [11]: 3.03 µM | IC50 (KNS-42 [12]): 4.03 µM | IC50 [13]: 7.65 µM | Activity (Cannabinoid receptor 1 [14]): < 50% | IC50 at 72 h [15]: 115 µM

O=C(NC12CC3CC(CC(C3)C1)C2)c1c[nH]c2cc(Cl)cc(Cl)c2c1=O
IC50 (KNS-42 [1]): > 10 µM | IC50 (KNS-42 [12]): 9.17 µM

O=C(NC12CC3CC(CC(C3)C1)C2)c1n[nH]c2ccccc12
IC50 (KNS-42 [1]): > 10 µM | IC50 (KNS-42 [12]): > 10 µM

O=C(NCc1ccc2c(c1)OCO2)c1cc2c(F)cc(F)cc2[nH]1
IC50 (KNS-42 [1]): > 10 µM | IC50 (KNS-42 [12]): > 10 µM

O=C(NC12CC3CC(CC(C3)C1)C2)c1cc2ccccc2[nH]1
IC50 (KNS-42 [1]): 0.33 µM | IC50 (KNS-42 [12]): > 10 µM

O=C(NC12CC3CC(CC(C3)C1)C2)c1cc(=O)c2c(Cl)cc(Cl)cc2[nH]1
IC50 (KNS-42 [1]): > 10 µM | IC50 (KNS-42 [12]): > 10 µM

O=C(NC12CC3CC(CC(C3)C1)C2)c1c[nH]c2c(Cl)c(Cl)ccc2c1=O
IC50 (KNS-42 [1]): > 10 µM | IC50 (KNS-42 [12]): 8.05 µM

CCCC(C)(C)c1ccc2c(c1)OC(C)(C)[C@@H]1CC=C(C)C[C@@H]21
IC50 (KNS-42 [1]): > 10 µM | IC50 (KNS-42 [12]): > 10 µM

O=C(NC12CC3CC(CC(C3)C1)C2)c1nc2ccccc2[nH]1
IC50 (KNS-42 [1]): > 10 µM | IC50 (KNS-42 [12]): > 10 µM

COc1cccc(CNC(=O)c2cc3c(F)cc(F)cc3[nH]2)c1OC
IC50 (KNS-42 [1]): > 10 µM | IC50 (KNS-42 [12]): > 10 µM

Cc1cccc(CNC(=O)c2cc3c(F)cc(F)cc3[nH]2)c1
IC50 (KNS-42 [1]): > 10 µM | IC50 (KNS-42 [12]): > 10 µM

O=C(NC12CC3CC(CC(C3)C1)C2)c1c[nH]c2cc(Br)ccc2c1=O
IC50 (KNS-42 [1]): > 10 µM | IC50 (KNS-42 [12]): > 10 µM

O=C(Cc1ccc(NC(=O)c2cc3c(F)cc(F)cc3[nH]2)cc1)NC12CC3CC(CC(C3)C1)C2
IC50 (KNS-42 [1]): > 10 µM | IC50 (KNS-42 [12]): 4.9 µM

O=C(NC12CC3CC(CC(C3)C1)C2)c1cc(=O)c2c(Cl)ccc(Cl)c2[nH]1
IC50 (KNS-42 [1]): > 10 µM | IC50 (KNS-42 [12]): > 10 µM

O=C(NC12CC3CC(CC(C3)C1)C2)c1cc(=O)c2cc(Cl)ccc2[nH]1
IC50 (KNS-42 [1]): > 10 µM | IC50 (KNS-42 [12]): 6.11 µM

Cc1c(C(=O)c2cccc3ccccc23)c2cccc3c2n1[C@@H](CN1CCOCC1)CO3
IC50 (KNS-42 [1]): 8.02 µM | logP [3]: 4.13 | IC50 (Daoy [4]): > 10 µM | IC50 [5]: 4.74 µM | IC50 [6]: 9.32 µM | IC50 [8]: 4.57 µM | IC50 (Daoy [10]): 6.09 µM | IC50 at 72 h [11]: 1.82 µM | IC50 (KNS-42 [12]): 8.07 µM | IC50 [13]: 8.6 µM | IC50 at 72 h [15]: 0.023 µM

O=C(NCCc1ccc2c(c1)OCO2)c1cc2c(F)cc(F)cc2[nH]1
IC50 (KNS-42 [1]): 2.34 µM | logP [3]: 3.02 | IC50 (Cannabinoid receptor 1 [16]): 0.373 µM | IC50 (Daoy [4]): 3.65 µM | IC50 [5]: 2.72 µM | IC50 [6]: 4.1 µM | inhibition (Cannabinoid receptor 2 [7]): < 50% | IC50 [8]: 7.53 µM | Activity (Cannabinoid receptor 2 [9]): < 50% | IC50 (Daoy [10]): 9.91 µM | IC50 at 72 h [11]: 6.98 µM | IC50 (KNS-42 [12]): 2.88 µM | IC50 [13]: 6.08 µM | Activity (Cannabinoid receptor 1 [14]): < 50% | IC50 at 72 h [15]: 81 µM

O=C(NC12CC3CC(CC(C3)C1)C2)c1c[nH]c2ccc(Cl)cc2c1=O
IC50 (KNS-42 [1]): > 10 µM | IC50 (KNS-42 [12]): > 10 µM

O=C(NC12CC3CC(CC(C3)C1)C2)c1c[nH]c2c(Cl)ccc(Cl)c2c1=O
IC50 (KNS-42 [1]): 9.06 µM | inhibition (Cannabinoid receptor 1 [2]): < 50% | IC50 (Daoy [4]): 1.54 µM | IC50 [5]: 1.96 µM | IC50 [6]: 3.59 µM | IC50 [8]: 4.88 µM | IC50 (Cannabinoid receptor 2 [17]): 1.28 µM | Activity (Cannabinoid receptor 2 [9]): < 50% | IC50 (Daoy [10]): 4.71 µM | IC50 at 72 h [11]: 3.85 µM | IC50 (KNS-42 [12]): 2.92 µM | IC50 [13]: 5.15 µM | Activity (Cannabinoid receptor 1 [14]): < 50% | IC50 at 72 h [15]: 7.04 µM

O=C(CNC(=O)c1cc2c(F)cc(F)cc2[nH]1)NC12CC3CC(CC(C3)C1)C2
IC50 (KNS-42 [1]): > 10 µM | IC50 (KNS-42 [12]): > 10 µM

O=C(NC12CC3CC(CC(C3)C1)C2)c1cc(=O)c2ccc(Cl)c(Cl)c2[nH]1
IC50 (KNS-42 [1]): > 10 µM | IC50 (KNS-42 [12]): > 10 µM

O=C(NC12CC3CC(CC(C3)C1)C2)c1cc(=O)c2ccc(Br)cc2[nH]1
IC50 (KNS-42 [1]): > 10 µM | IC50 (KNS-42 [12]): > 10 µM

O=C(NC12CC3CC(CC(C3)C1)C2)c1cc2ccccc2n1CCCCO
IC50 (KNS-42 [1]): 4.75 µM | IC50 (KNS-42 [12]): > 10 µM

O=C(CC12CC3CC(CC(C3)C1)C2)Nc1nc2ccccc2[nH]1
IC50 (KNS-42 [1]): > 10 µM | IC50 (KNS-42 [12]): 6.46 µM

O=C(Nc1nc2ccccc2[nH]1)C12CC3CC(CC(C3)C1)C2
IC50 (KNS-42 [1]): > 10 µM | IC50 (KNS-42 [12]): > 10 µM

O=C(c1cc2c(F)cc(F)cc2[nH]1)N1CCN(C(=O)C23CC4CC(CC(C4)C2)C3)CC1
IC50 (KNS-42 [1]): 5.04 µM | inhibition (Cannabinoid receptor 1 [2]): < 50% | inhibition (Cannabinoid receptor 2 [7]): < 50% | Activity (Cannabinoid receptor 2 [9]): < 50% | IC50 (KNS-42 [12]): 6.62 µM | Activity (Cannabinoid receptor 1 [14]): < 50%

O=C(NC12CC3CC(CC(C3)C1)C2)c1ccc(NC(=O)c2cc3c(F)cc(F)cc3[nH]2)cc1
IC50 (KNS-42 [1]): > 10 µM | IC50 (KNS-42 [12]): > 10 µM

O=C(NCc1ccccc1)c1cc2c(F)cc(F)cc2[nH]1
IC50 (KNS-42 [1]): 8.25 µM | inhibition (Cannabinoid receptor 1 [2]): < 50% | logP [3]: 3.17 | IC50 (Daoy [4]): > 10 µM | IC50 [5]: 1.81 µM | IC50 [6]: 7.44 µM | inhibition (Cannabinoid receptor 2 [7]): < 50% | IC50 [8]: 6.06 µM | Activity (Cannabinoid receptor 2 [9]): < 50% | IC50 (Daoy [10]): > 10 µM | IC50 at 72 h [11]: 65 µM | IC50 (KNS-42 [12]): 9.85 µM | IC50 [13]: 0.89 µM | Activity (Cannabinoid receptor 1 [14]): < 50% | IC50 at 72 h [15]: 119 µM

O=C(NCc1ccc(F)cc1)c1cc2c(F)cc(F)cc2[nH]1
IC50 (KNS-42 [1]): 3.41 µM | inhibition (Cannabinoid receptor 1 [2]): < 50% | logP [3]: 3.23 | IC50 (Daoy [4]): 4.1 µM | IC50 [5]: 5.5 µM | IC50 [6]: 8.87 µM | inhibition (Cannabinoid receptor 2 [7]): < 50% | IC50 [8]: 9.79 µM | Activity (Cannabinoid receptor 2 [9]): < 50% | IC50 (Daoy [10]): > 10 µM | IC50 at 72 h [11]: 40 µM | IC50 (KNS-42 [12]): 4.34 µM | IC50 [13]: 9.23 µM | Activity (Cannabinoid receptor 1 [14]): < 50% | IC50 at 72 h [15]: 281 µM
